Folding enthalpy and Tm data for 37 sequences are collected here from the array DNA melting data of Ke et al. (doi:10.1101/2024.01.08.574731).

The nature of data set [1]: folding enthalpy; higher = less favourable; fluorescence melt of hairpins on a sequencing array, two-state fit. As to conditions: sodium 0.088 M. The method, boiled down: (§1)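 Folding enthalpy and melting temperature were estimated with bootstrapped two-state fits and combined across four replicates by inverse-variance weighting, with fitted temperatures raised by 9.35 °C to match UV melts. The data were Cy3 fluorescence of library hairpins, with annealed Cy3 and quencher oligos, on a sequenced MiSeq flow cell in 50 mM Na-HEPES pH 8.0, 25 mM NaCl, imaged in 2.5 °C steps up to 60 °C and normalised to pre-quench Cy3 and control constructs.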

Data set [2] is described as follows: melting temperature; fluorescence melt of hairpins on a sequencing array, two-state fit, raised by 9.35 °C to match UV melts. The note with it: sodium 0.088 M. An outline of the steps: as §1

GCTGCGGGAAACTGCGGC ((.((.(....).)).)): in data set [1], the folding enthalpy is -47.5 kcal/mol. Also, in data set [2], the Tm is 51.8 °C.
The matching figures for GCTGCTCGAAAGAGGAGC (((.(((....))).))): -38.9 kcal/mol and 59.6 °C.
Turning to GCTGCTCGAAAGAGTAGC (((.(((....))).))), the folding enthalpy in data set [1] is -38.9 kcal/mol. The Tm in data set [2] amounted to 62.1 °C.
As for GCTGCTGGAAACAGCAAC (.(((((....))))).), the folding enthalpy in data set [1] is -12.1 kcal/mol. In addition, the Tm in data set [2] is 44.3 °C.
Turning to GCTGGACCGAAAGGTAGC (((..(((....)))))), in data set [1], the folding enthalpy is -18.5 kcal/mol. In addition, in data set [2], the Tm is 39.5 °C.
Turning to GCTGGACGAAAGTCAAGC (((.(((....))).))), in data set [1], the folding enthalpy is -38.3 kcal/mol. Also, the Tm in data set [2] is 58.7 °C.
In the case of GCTGGAGGAAACTCCAAC (.(((((....))))).), the folding enthalpy in data set [1] is -15.6 kcal/mol. Further, the Tm in data set [2] is 38 °C.
GCTGGCGAAAGCCTCAGC ((((((....)))..))): the folding enthalpy in data set [1] is -14.7 kcal/mol. The Tm in data set [2] came out at 46.6 °C.
GCTGGCGGAAACACCAGC (((((.(....).))))): the folding enthalpy in data set [1] was -40.8 kcal/mol. The Tm in data set [2] turned out to be 53.5 °C.
The matching figures for GCTGGCGGAAACGCCAAC (.(((((....))))).): -11.2 kcal/mol and 43.7 °C.
With GCTGGCGGAAACGCTGGC ((..(((....)))..)), in data set [1], the folding enthalpy is -32.7 kcal/mol. Besides, in data set [2], the Tm is 53.7 °C.
With GCTGGCTCGAAAGAGAGC (((..(((....)))))), the folding enthalpy in data set [1] was -11.1 kcal/mol. The Tm in data set [2] was 36.9 °C.
Take GCTGGGCGAAAGCACGGC ((.(.((....)).).)): the folding enthalpy in data set [1] is -21.2 kcal/mol. Further, in data set [2], the Tm came out at 69.1 °C.
As to GCTGGGCGAAAGCATAGC (((..((....))..))), the folding enthalpy in data set [1] is -22.9 kcal/mol. The Tm in data set [2] is 54.2 °C.
With GCTGGGCGAAAGCCATGC ((..(((....)))..)), in data set [1], the folding enthalpy is -19.2 kcal/mol. Moreover, the Tm in data set [2] is 55.1 °C.
On to GCTGGGCGAAAGCCGAGC (((.(((....))).))), for which, in data set [1], the folding enthalpy is -38.5 kcal/mol. Also, in data set [2], the Tm worked out at 58.6 °C.
The matching figures for GCTGGGCGAAAGCCGTGC ((..(((....)))..)): -18.2 kcal/mol and 47.6 °C.
For the sequence GCTGGGCGAAAGCGCGGC ((.(.((....)).).)), the folding enthalpy in data set [1] is -33.2 kcal/mol. In addition, in data set [2], the Tm is 64.1 °C.
For GCTGGGCGAAAGCTAAGC (((..((....))..))), in data set [1], the folding enthalpy is -22.1 kcal/mol. The Tm in data set [2] amounted to 53.9 °C.
On to GCTGGGGGAAACCCTGGC ((..(((....)))..)), for which, in data set [1], the folding enthalpy is -23.4 kcal/mol. For the same sequence, in data set [2], the Tm worked out at 49.1 °C.
The matching figures for GCTGGTGAAAACCAGC ((((((....)))))): -22.6 kcal/mol and 69.1 °C.
Take GCTGGTGCGAAAGCAAGC (((..(((....)))))): in data set [1], the folding enthalpy is -14.5 kcal/mol. Further, the Tm in data set [2] worked out at 43 °C.
Turning to GCTGGTGGAAACACTGGC ((..(((....)))..)), the folding enthalpy in data set [1] was -30.1 kcal/mol. For the same sequence, the Tm in data set [2] stood at 45.9 °C.
With GCTGTAGGAAACTACAAC (.(((((....))))).), in data set [1], the folding enthalpy is -19.2 kcal/mol. The Tm in data set [2] came to 30.9 °C.
For the sequence GCTGTCACGAAAGTGAGC (((..(((....)))))), the folding enthalpy in data set [1] was -12.2 kcal/mol. Moreover, in data set [2], the Tm was 38.3 °C.
As to GCTGTCCGAAAGGAAGC (((.(((....)))))), the folding enthalpy in data set [1] is -23.9 kcal/mol. Moreover, in data set [2], the Tm was 49.1 °C.
For GCTGTCGAAAGACGAGC ((((((....))).))), the folding enthalpy in data set [1] is -25.6 kcal/mol. Besides, in data set [2], the Tm was found to be 54.1 °C.
For GCTGTCGAAAGACTAAGC ((((((....)))..))), the folding enthalpy in data set [1] was -20 kcal/mol. The Tm in data set [2] came out at 46.2 °C.
On to GCTGTGCGAAAGCAAGC (((.(((....)))))), for which the folding enthalpy in data set [1] is -21.5 kcal/mol. Further, the Tm in data set [2] came out at 51.8 °C.
The matching figures for GCTGTGCGAAAGCATTGC ((..(((....)))..)): -20.7 kcal/mol and 53.5 °C.
GCTGTGCGAAAGCCCGGC ((.(.((....)).).)): in data set [1], the folding enthalpy is -20 kcal/mol. In addition, the Tm in data set [2] came out at 46.8 °C.
The matching figures for GCTGTGCGAAAGCCGAGC (((..((....))..))): -19 kcal/mol and 41.8 °C.
For GCTGTGCGAAAGCGCCGC ((.(.((....)).).)), the folding enthalpy in data set [1] was -18.6 kcal/mol. Moreover, the Tm in data set [2] turned out to be 49.6 °C.
Turning to GCTGTGCGAAAGCGCTGC ((.(.((....)).).)), in data set [1], the folding enthalpy is -25.6 kcal/mol. Further, the Tm in data set [2] was found to be 60.1 °C.
Regarding GCTGTGCGAAAGCTCGGC ((.(.((....)).).)), in data set [1], the folding enthalpy is -24.6 kcal/mol. Further, the Tm in data set [2] was 56 °C.
Turning to GCTGTTCGAAAGAAAAGC (((.(((....))).))), the folding enthalpy in data set [1] is -28.6 kcal/mol. Also, in data set [2], the Tm was 46.5 °C.
As for GCTGTTGGAAACAACGGC ((.((((....)))).)), in data set [1], the folding enthalpy is -39.8 kcal/mol. For the same sequence, the Tm in data set [2] is 54.3 °C.
